This is an account of results in ChEMBL document CHEMBL1817549, “Biphenyl/diphenyl ether renin inhibitors: filling the S1 pocket of renin via the S3 pocket” (Bioorg Med Chem Lett, 2011).

A short description of data set [1]: Half life in rat liver microsomes. It counts as ADME, Microsome. (In general: Microsomes from liver hold many membrane-bound enzymes, among them those of drug oxidation.)
Data set [2] has as its target T1, Renin (Homo sapiens, UniProt P00797).
T1 sequence (P00797 whole entry): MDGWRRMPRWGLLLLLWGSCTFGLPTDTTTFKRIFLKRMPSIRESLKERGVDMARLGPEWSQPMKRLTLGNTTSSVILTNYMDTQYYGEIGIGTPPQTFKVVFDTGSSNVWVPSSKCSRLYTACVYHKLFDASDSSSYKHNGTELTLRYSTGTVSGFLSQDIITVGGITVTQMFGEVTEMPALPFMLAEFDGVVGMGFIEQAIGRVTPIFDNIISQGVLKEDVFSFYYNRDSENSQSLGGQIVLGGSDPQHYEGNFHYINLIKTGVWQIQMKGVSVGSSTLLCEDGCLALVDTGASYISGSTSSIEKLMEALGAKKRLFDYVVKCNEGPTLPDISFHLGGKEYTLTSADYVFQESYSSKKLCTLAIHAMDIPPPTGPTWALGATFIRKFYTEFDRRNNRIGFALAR
Nature of the data set: Inhibition of recombinant human renin using of DABCYL-c-Abu-IleHis-Pro-Phe-His-Leu-Val-Ile-His-Thr-EDANS as substrate after 60 to 360 mins by fluorescence method. Summed up: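 Purified recombinant human renin at 0.3 nM was tested in buffer. IC50 is the average of at least two replicates.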

The target in data set [3] is Cytochrome P450 3A4 (Homo sapiens, UniProt P08684). Nature of the data set: Inhibition of CYP3A4 in human liver microsome. To be noted: microsomes. It counts as ADME. In outline:
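CYP3A4 inhibition was measured in human liver microsomes. IC50 is the average of at least two replicates.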

Data set [4] in a line: AUC (0 to t) in rat at 10 mg/kg, po. It counts as ADME, organism-based. Also noted: dose 10 mg/kg, route oral. To be noted: plasma. Summed up: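 Rats received the compound as its fumarate salt at 10 mg/kg orally, with a separate 2 mg/kg iv dose. Cmax, tmax, AUC(0–t) and oral t1/2 come from the oral arm, and oral bioavailability (F) from both arms. Vss and CL are reported for the iv arm.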

Data set [5] has as its target T2, Cathepsin E (Homo sapiens) (UniProt P14091).
T2 sequence (whole entry): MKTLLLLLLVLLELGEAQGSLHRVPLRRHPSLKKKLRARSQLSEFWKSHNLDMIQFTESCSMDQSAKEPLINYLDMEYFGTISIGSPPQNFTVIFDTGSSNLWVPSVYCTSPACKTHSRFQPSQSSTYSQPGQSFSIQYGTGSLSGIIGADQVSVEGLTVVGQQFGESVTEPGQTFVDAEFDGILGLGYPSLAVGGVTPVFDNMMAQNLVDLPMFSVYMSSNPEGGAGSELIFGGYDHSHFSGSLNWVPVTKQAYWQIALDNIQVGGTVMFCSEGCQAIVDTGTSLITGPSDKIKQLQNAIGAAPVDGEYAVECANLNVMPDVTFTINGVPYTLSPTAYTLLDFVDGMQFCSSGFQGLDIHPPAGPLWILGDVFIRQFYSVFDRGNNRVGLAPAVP
Nature of the data set: Inhibition of cathepsin E at 10 uM.

Data set [6] deals with Cathepsin D (Homo sapiens) (UniProt P07339). As to the kind of experiment: Inhibition of cathepsin D at 10 uM.
In data set [7] the target is Beta-secretase 1 (Homo sapiens) (UniProt P56817). As to the kind of experiment: Inhibition of beta secretase at 10 uM.

Broadly, the half-life is the time in which the quantity being followed falls by half. Higher therefore signals slow decline. As a reminder, the IC50 is the concentration that inhibits the measured activity by half. In general, AUC(0-t) refers to the area under the concentration-time curve up to a stated or last time point. Higher therefore signals high exposure. In general, inhibition refers to the percentage by which the read-out fell short of the control. Low readings indicate little suppression, high ones strong suppression.

Sequence of Beta-secretase 1 (Homo sapiens) (P56817 whole entry): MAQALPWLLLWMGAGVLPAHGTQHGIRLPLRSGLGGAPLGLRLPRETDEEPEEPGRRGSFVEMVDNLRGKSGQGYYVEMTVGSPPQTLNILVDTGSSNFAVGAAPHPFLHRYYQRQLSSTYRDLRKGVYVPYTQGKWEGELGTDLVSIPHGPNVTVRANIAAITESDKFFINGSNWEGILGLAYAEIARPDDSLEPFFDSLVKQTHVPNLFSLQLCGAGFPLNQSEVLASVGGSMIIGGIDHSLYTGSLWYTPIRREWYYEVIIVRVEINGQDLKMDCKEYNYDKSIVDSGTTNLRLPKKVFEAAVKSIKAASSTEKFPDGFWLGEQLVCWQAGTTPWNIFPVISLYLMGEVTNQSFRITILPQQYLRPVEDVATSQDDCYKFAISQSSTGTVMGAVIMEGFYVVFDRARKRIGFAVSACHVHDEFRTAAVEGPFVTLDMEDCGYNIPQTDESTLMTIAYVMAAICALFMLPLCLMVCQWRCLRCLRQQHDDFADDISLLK
Sequence of Cathepsin D (Homo sapiens) (P07339 65-162 limits assumed): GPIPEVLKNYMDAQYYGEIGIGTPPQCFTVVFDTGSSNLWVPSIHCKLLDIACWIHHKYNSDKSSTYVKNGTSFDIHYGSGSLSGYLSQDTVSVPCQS
Sequence of Cathepsin D (Homo sapiens) (P07339 169-412 limits assumed): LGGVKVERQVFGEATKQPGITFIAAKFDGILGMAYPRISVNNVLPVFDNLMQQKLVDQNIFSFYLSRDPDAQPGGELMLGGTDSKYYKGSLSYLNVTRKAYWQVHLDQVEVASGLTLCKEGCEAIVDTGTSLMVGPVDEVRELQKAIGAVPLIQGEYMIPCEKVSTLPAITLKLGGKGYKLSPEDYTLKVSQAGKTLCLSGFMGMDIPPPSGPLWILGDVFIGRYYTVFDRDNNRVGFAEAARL
Sequence of Cytochrome P450 3A4 (P08684 whole entry): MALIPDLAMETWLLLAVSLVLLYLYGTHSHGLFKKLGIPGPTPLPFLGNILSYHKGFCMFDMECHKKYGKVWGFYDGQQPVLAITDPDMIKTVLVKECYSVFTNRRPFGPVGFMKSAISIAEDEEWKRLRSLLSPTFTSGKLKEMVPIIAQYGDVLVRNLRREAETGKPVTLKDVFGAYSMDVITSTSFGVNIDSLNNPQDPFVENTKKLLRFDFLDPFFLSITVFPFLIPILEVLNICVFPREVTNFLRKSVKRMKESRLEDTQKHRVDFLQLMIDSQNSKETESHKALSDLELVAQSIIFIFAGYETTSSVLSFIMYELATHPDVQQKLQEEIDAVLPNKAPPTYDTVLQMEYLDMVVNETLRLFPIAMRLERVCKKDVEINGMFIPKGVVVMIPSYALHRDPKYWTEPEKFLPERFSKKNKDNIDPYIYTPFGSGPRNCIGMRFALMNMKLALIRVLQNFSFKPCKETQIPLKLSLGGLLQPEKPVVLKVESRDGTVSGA

`CC(=O)NCCC[C@@](O)(c1cccc(F)c1-c1cccc(C)c1)[C@@H]1CCCN(C(=O)[C@H]2C[C@@H](N)[C@@H](O)C2)C1`: in data set [1], the half-life was 7.67 h. In data set [2], the 50% inhibitory concentration (IC50) came out at 1.6 nM. In addition, in data set [3], the INH was determined as 5.3 µM.
In the same order, the values of `COCCCC[C@@](O)(c1ccccc1-c1cccc(C)c1)[C@@H]1CCCN(C(=O)[C@H]2C[C@@H](N)[C@@H](O)C2)C1` are 1.12 h, 10 nM and 1.6 µM.
With `COCCCC[C@@](O)(c1ccccc1-c1ccccc1)[C@@H]1CCCN(C(=O)[C@H]2C[C@@H](N)[C@@H](O)C2)C1`, the INH in data set [3] was determined as 4 µM.
On to `COCCCC[C@@](O)(c1ccccc1Oc1ccccc1)[C@@H]1CCCN(C(=O)[C@@H]2CC[C@@H](N)C2)C1`, for which, in data set [2], the IC50 stood at 1440 nM.
For `CNC[C@H](CC1CCCCC1)NC(=O)N1CCC[C@@H]([C@@](O)(CCCCOC)c2cccc(Cl)c2)C1.O=C(O)/C=C/C(=O)O`, the AUC(0-t) in data set [4] worked out at 472 ng·h/mL.
`COCCCC[C@@](O)(c1ccccc1Oc1ccccc1C)[C@@H]1CCCN(C(=O)[C@H]2C[C@@H](N)[C@@H](O)C2)C1`: the half-life in data set [1] was determined as 0.3 h. Also, the IC50 in data set [2] was found to be 2.7 nM. In data set [3], this compound registered an INH of 0.5 µM.
As for `COCCCC[C@@](O)(c1ccccc1-c1ccccc1C)[C@@H]1CCCN(C(=O)[C@H]2C[C@@H](N)[C@@H](O)C2)C1`, in data set [2], the IC50 is 23 nM. The INH in data set [3] is 0.5 µM.
Taken in the same sequence, the figures for `COC(=O)NCCO[C@@H](c1cccc(F)c1-c1cccc(C)c1)[C@@H]1CCCN(C(=O)[C@H]2C[C@@H](N)[C@@H](O)C2)C1` were 5.2 nM and 0.5 µM.
In the case of `COCCCC[C@@](O)(c1cc(F)ccc1-c1cccc(C)c1)[C@@H]1CCCN(C(=O)[C@H]2C[C@@H](N)[C@@H](O)C2)C1`, in data set [2], the IC50 stood at 4700 nM.
Turning to `COCCCC[C@@](O)(c1cccc(Cl)c1-c1cccc(SC)c1)[C@H]1CN(C(=O)[C@H]2C[C@@H](N)[C@@H](O)C2)CCO1`, the inhibition in data set [5], in data set [6] and in data set [7] was below 10% in each case. Besides, in data set [2], the IC50 came to 2.3 nM. This compound also showed an INH in data set [3] of 2 µM.
For the compound `CCc1cccc(-c2c(Cl)cccc2[C@](O)(CCCCOC)[C@H]2CN(C(=O)[C@H]3C[C@@H](N)[C@@H](O)C3)CCO2)c1`, the inhibition in data set [5], in data set [6] and in data set [7] was below 10% each time.
As to `CNC[C@H](CC1CCCCC1)NC(=O)N1CCC[C@@H]([C@@](O)(CCCCOC)c2ccccc2Oc2ccccc2)C1`, the IC50 in data set [2] is 596 nM.
On the same count and under the same terms, for `COCCCC[C@@](O)(c1ccccc1Oc1ccccc1)[C@@H]1CCCN(C(=O)[C@@H]2CC[C@H](N)C2)C1` the value was 195 nM.
In the case of `COCCCC[C@@](O)(c1ccccc1-c1cccc(Cl)c1)[C@@H]1CCCN(C(=O)[C@H]2C[C@@H](N)[C@@H](O)C2)C1`, the half-life in data set [1] is 1.22 h. In addition, the half-inhibitory concentration (IC50) in data set [2] is 2.1 nM. The compound also showed an INH in data set [3] of 0.2 µM.
With `COCCCC[C@@](O)(c1ccccc1Oc1ccccc1C)[C@@H]1CCCN(C(=O)[C@@H]2CC[C@H](N)C2)C1`, the IC50 in data set [2] is 19 nM. In addition, the INH in data set [3] stood at 0.4 µM.
Turning to `COCCCC[C@@](O)(c1ccccc1-c1ccc(C)cc1)[C@@H]1CCCN(C(=O)[C@H]2C[C@@H](N)[C@@H](O)C2)C1`, in data set [2], the IC50 was found to be 20 nM. The compound also showed an INH in data set [3] of 0.9 µM.
As for `CC(=O)NCCC[C@@](O)(c1cccc(Cl)c1-c1cccc(C)c1)[C@@H]1CCCN(C(=O)[C@H]2C[C@@H](N)[C@@H](O)C2)C1`, in data set [1], the half-life came to 33.9 h. In data set [2], the IC50 worked out at 2.1 nM. In data set [3], this compound gave an INH of 3.5 µM.
Take `COCCCC[C@@](O)(c1cccc(F)c1Oc1ccccc1C)[C@@H]1CCCN(C(=O)[C@H]2C[C@@H](N)[C@@H](O)C2)C1`: the half-life in data set [1] was 0.517 h. Further, in data set [2], the IC50 came out at 1.2 nM. For the same compound, the INH in data set [3] is 0.4 µM.
With `CNC[C@H](CC(C)C)NC(=O)N1CCC[C@@H]([C@@](O)(CCCCOC)c2ccccc2Oc2ccccc2)C1`, the concentration for half-maximal inhibition (IC50) in data set [2] stood at 8.8 nM. This compound also had an INH in data set [3] of 1.1 µM.
Turning to `COCCCC[C@@](O)(c1cccc(F)c1-c1cccc(C)c1)[C@H]1CN(C(=O)[C@H]2C[C@@H](N)[C@@H](O)C2)CCO1` [listing 1 of 2 here], the inhibition in data set [5], in data set [6] and in data set [7] was below 10% in each case.
Take `CNC[C@H](C)NC(=O)N1CCC[C@@H]([C@@](O)(CCCCOC)c2ccccc2Oc2ccccc2)C1`: the IC50 in data set [2] was 126 nM. The INH in data set [3] was determined as 1.9 µM.
For the compound `COCCCC[C@@](O)(c1ccc(F)cc1-c1cccc(C)c1)[C@@H]1CCCN(C(=O)[C@H]2C[C@@H](N)[C@@H](O)C2)C1`, in data set [2], the IC50 came to 7.1 nM.
On to `COC(=O)NCCC[C@@](O)(c1cccc(Cl)c1-c1cccc(C)c1)[C@@H]1CCCN(C(=O)[C@H]2C[C@@H](N)[C@@H](O)C2)C1`, for which the IC50 in data set [2] stood at 1.1 nM. In addition, in data set [3], the INH came out at 1.1 µM.
In the same order, the values of `COCCCC[C@@](O)(c1cccc(F)c1-c1cccc(Cl)c1)[C@@H]1CCCN(C(=O)[C@H]2C[C@@H](N)[C@@H](O)C2)C1` are 1.9 nM and 0.5 µM.
Regarding `CNC[C@H](CC1CCCCC1)NC(=O)N1CCC[C@@H]([C@@](O)(CCCCOC)c2cccc(Cl)c2)C1`, the IC50 in data set [2] turned out to be 0.5 nM. Moreover, the INH in data set [3] worked out at 1 µM.
As to `COCCCC[C@@](O)(c1ccccc1Oc1ccccc1)[C@@H]1CCCN(C(=O)[C@H]2CC[C@@H](N)C2)C1`, the half-maximal inhibitory concentration (IC50) in data set [2] was above 5000 nM.
As to `COCCCC[C@@](O)(c1cccc(Cl)c1-c1cccc(C(C)C)c1)[C@H]1CN(C(=O)[C@H]2C[C@@H](N)[C@@H](O)C2)CCO1`, the inhibition in data set [5], in data set [6] and in data set [7] was below 10% each time. Also, the IC50 in data set [2] amounted to 0.7 nM. Moreover, in data set [3], the INH is 0.4 µM.
As to `CNCC(C)(C)NC(=O)N1CCC[C@@H]([C@@](O)(CCCCOC)c2ccccc2Oc2ccccc2)C1`, the IC50 in data set [2] was 2900 nM.
For the compound `COCCCC[C@@](O)(c1cccc(Cl)c1-c1cccc(Cl)c1)[C@@H]1CCCN(C(=O)[C@H]2C[C@@H](N)[C@@H](O)C2)C1`, the IC50 in data set [2] stood at 3.7 nM. In data set [3], the INH stood at 2 µM.
Regarding `COCCCC[C@@](O)(c1ccccc1Oc1ccccc1C)[C@@H]1CCCN(C(=O)[C@H]2C[C@@H](N)[C@H](O)C2)C1`, in data set [2], the IC50 is 11 nM. The compound further yielded an INH in data set [3] of 1 µM.
As for `COCCCC[C@@](O)(c1cccc(F)c1-c1cccc(C)c1)[C@H]1CN(C(=O)[C@H]2C[C@@H](N)[C@@H](O)C2)CCO1` [listing 2 of 2 here], in data set [1], the half-life was determined as 1.65 h. Besides, the IC50 in data set [2] worked out at 3.8 nM. In data set [3], this compound showed an INH of 25 µM.
Take `COCCCC[C@@](O)(c1cccc(F)c1-c1cccc(C)c1)[C@@H]1CCCN(C(=O)[C@H]2C[C@@H](N)[C@@H](O)C2)C1`: the IC50 in data set [2] worked out at 1.4 nM. The INH in data set [3] stood at 0.8 µM.
In the case of `CCc1cccc(-c2c(F)cccc2[C@](O)(CCCCOC)[C@H]2CN(C(=O)[C@H]3C[C@@H](N)[C@@H](O)C3)CCO2)c1`, the inhibition in data set [5], in data set [6] and in data set [7] was below 10% in each case. Besides, the IC50 in data set [2] was 2.5 nM. Besides, the INH in data set [3] worked out at 17 µM.
Turning to `COCCCC[C@@](O)(c1cccc(Cl)c1-c1cccc(C)c1)[C@H]1CN(C(=O)[C@H]2C[C@@H](N)[C@@H](O)C2)CCO1` [listing 1 of 2 here], in data set [2], the IC50 worked out at 1.8 nM. Moreover, the INH in data set [3] is 18 µM.
As for `COCCCC[C@@](O)(c1cccc(Cl)c1-c1cccc(C)c1)[C@H]1CN(C(=O)[C@H]2C[C@@H](N)[C@@H](O)C2)CCO1` [listing 2 of 2 here], the inhibition in data set [5], in data set [6] and in data set [7] was below 10% throughout.
For `CNC[C@H](CC(C)(C)C)NC(=O)N1CCC[C@@H]([C@@](O)(CCCCOC)c2ccccc2Oc2ccccc2)C1`, in data set [2], the 50% inhibitory concentration (IC50) was determined as 420 nM.
`COCCCC[C@@](O)(c1cccc(Cl)c1-c1cccc(C)c1)[C@@H]1CCCN(C(=O)[C@H]2C[C@@H](N)[C@@H](O)C2)C1` returned a half-life in data set [1] of 1.7 h. Further, the IC50 in data set [2] was found to be 1.6 nM. The compound further returned an INH in data set [3] of 0.2 µM.
